Calls of active or inactive are those of the source. The calls are words filed in the database; no cut-off is given here.
Columns and labels:
Mus musculus [1] = assay: Analgesic activity in sc dosed Swiss-Webster Royal Hart mouse after 30 mins by Haffner tail clamp test; format: functional; details: 0.5 h
Mus musculus [2] = assay: Antidiarrheal activity in Swiss-Webster Royal Hart mouse assessed as decrease in colonic propulsive motility at 10 mg/kg, ip; format: functional, organism-based; parameters: dose 10 mg/kg
Mus musculus [3] = assay: Antidiarrheal activity in Swiss-Webster Royal Hart mouse assessed as colonic propulsive motility at 20 to 100 mg/kg, po administered as aqueous solution; format: functional, organism-based
Outline: (§1)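 Male Swiss-Webster Royal Hart mice, groups of ten per dose level, doses up to 300 mg/kg per group. Water-soluble salts were given po or ip as aqueous solutions. Analgesia was tested by Haffner tail clamp and phenylquinone-induced writhing, anti-diarrheal effect as colonic propulsive motility, plus general behaviour observation.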

Mus musculus [4] = assay: Analgesic activity in Swiss-Webster Royal Hart mouse at 20 to 100 mg/kg, po administered as solution in 30% aqueous propylene glycol by Haffner tail clamp test; format: functional, organism-based
Outline: (§2)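 Male Swiss-Webster Royal Hart mice, ten per dose level, doses up to 300 mg/kg per group. Salt was dissolved in 30% aqueous propylene glycol and dosed po or ip. Analgesia was tested by Haffner tail clamp and phenylquinone-induced writhing, anti-diarrheal effect as colonic propulsive motility.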

Mus musculus [5] = assay: Analgesic activity in Swiss-Webster Royal Hart mouse at 20 to 100 mg/kg, po administered as aqueous solution by Haffner tail clamp test; format: functional, organism-based; outline: as §1
Mus musculus [6] = assay: Analgesic activity in Swiss-Webster Royal Hart mouse at 20 to 100 mg/kg, po administered as solution in 30% aqueous propylene glycol by phenylquinone-induced writhing test; format: functional, organism-based; outline: as §2
Mus musculus [7] = assay: Analgesic activity in Swiss-Webster Royal Hart mouse at 20 to 100 mg/kg, po administered as aqueous solution by phenylquinone-induced writhing test; format: functional, organism-based; outline: as §1
[8] = Dissociation constant, pKa of the compound; format: physicochemical
Outline: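 Apparent pKa* measured in 66% aqueous dimethylformamide at 30° by potentiometric titration of monoperchlorate salts with 0.1 M NaOH, with pH recorded via a combination electrode on a recording titrator.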

Mus musculus [9] = assay: Antidiarrheal activity in Swiss-Webster Royal Hart mouse assessed as colonic propulsive motility at 20 to 100 mg/kg, po administered as solution in 30% aqueous propylene glycol; format: functional, organism-based; outline: as §2
Mus musculus [10] = assay: Convulsant activity in Swiss-Webster Royal Hart mouse at 100 to 300 mg/kg, ip administered as aqueous solution; format: ADME, organism-based; parameters: dose 100-300 mg/kg, route intraperitoneal; details: in vivo; outline: as §1
Mus musculus [11] = assay: Convulsant activity in Swiss-Webster Royal Hart mouse at 30 to 100 mg/kg, ip administered as aqueous solution; format: ADME, organism-based; parameters: dose 30-100 mg/kg, route intraperitoneal; details: in vivo; outline: as §1

Compound	ED50 (Mus musculus [1]) [mg/kg]	inhibition (Mus musculus [2])	Activity (Mus musculus [3])	Activity (Mus musculus [4])	Activity (Mus musculus [5])	Activity (Mus musculus [6])	Activity (Mus musculus [7])	pKa [8]	Activity (Mus musculus [9])	Activity (Mus musculus [10])	Activity (Mus musculus [11])
CO[C@]1(c2ccccc2)[C@@H]2CCC[C@H]1CN(C)C2	3.9	Active	–	–	–	–	–	–	–	–	–
CCC(=O)OC1(c2ccccc2)C2CN(C)CC1CN(C)C2.CS(=O)(=O)O (stereo not given)	–	–	inactive	inactive	inactive	inactive	inactive	11	inactive	Toxic	–
CC1(C)C2CCC1(CS(=O)(=O)O)C(=O)C2.CN1C[C@H]2CN(C)C[C@H](C1)[C@@]2(O)c1ccccc1	–	–	inactive	inactive	inactive	inactive	inactive	11.7	inactive	–	Toxic
COC1(c2ccccc2)C2CN(C)CC1CN(C)C2 (stereo not given)	–	–	inactive	inactive	inactive	inactive	inactive	11.7	inactive	–	–

— ChEMBL document CHEMBL3271960, “7-Aza analogs of the analgetic agent azabicyclane. Synthesis and pharmacologic analysis” (J Med Chem, 1976)
